Our source for the cytotoxicity values is ChEMBL document CHEMBL4513216, “Probing the Open Global Health Chemical Diversity Library for Multistage-Active Starting Points for Next-Generation Antimalarials” (ACS Infect Dis, 2020).

Each structure is given as a SMILES string.

The nature of this data set: Toxicity liver stage against HepG2, at 10uM. Format: cell-based. Further details: test concentration 10 uM, cell line HepG2-A16-CD81EGFP. To be noted: human, HepG2-A16-CD81EGFP cells; read-out: INHIBITION
The essentials: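 Uninfected HepG2-A16-CD81EGFP cells, 3 × 10^3 per well, 1536-well, plated on prespotted compound at 10 μM final, parasite-free screening media added to match infected plates; puromycin 10 μM positive, DMSO 0.5% negative; run in parallel with 48 h PbLuc assay at 37 °C, 5% CO2; viability by CellTiter-Glo luminescence, normalized to controls.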
Regarding `Cc1nnc(CN2CCOC(c3ccc(Cl)cc3)C2)o1` (stereo not drawn), the cytotoxicity at 10 µM turned out to be 5.33%.

Turning to `Cc1cc(C)n(Cc2ccc(-c3noc(C(=O)NCCO)n3)cc2)n1`, the cytotoxicity at 10 µM is -9.45%.

In the case of `O=C(NCCc1c[nH]c2ccccc12)C1(n2cnnn2)CCCCC1`, the cytotoxicity at 10 µM is -0.321%.

Consider `CCOC(=O)NCc1nn(CCN2CCCC2)c(=O)c2ccccc12`, for which the cytotoxicity at 10 µM came out at 9.66%.

Consider `Cn1c2c(ccc1=O)CC(NC(=O)Cc1ccsc1)CC2` (stereo not drawn), for which the cytotoxicity at 10 µM was 4.08%.

With `C1CN(CC2CCOCC2)Cc2c(CN3CCOCC3)nnn2C1`, the cytotoxicity at 10 µM was -143%.

For the compound `c1coc(CN2CCn3c(CN4CCOCC4)nnc3C2)c1`, the cytotoxicity at 10 µM amounted to 9.1%.

Consider `O=S(=O)(C1CC1)N1CCC2(CC1)COC(COc1cccnc1)C2` (stereo not drawn), for which the cytotoxicity at 10 µM is 9.49%.

For the compound `COc1cc(CC(O)CO)c(OC)c2c1OCO2` (stereo not drawn), the cytotoxicity at 10 µM was -9.96%.

Take `CSc1[nH]nc(NC(=O)c2ccncc2)c1C#N`: the cytotoxicity at 10 µM amounted to 10.6%.

With `CS(=O)(=O)Nc1ccn(Cc2cccc(F)c2)n1`, the cytotoxicity at 10 µM came out at 13.1%.

Consider `CCc1cc(=O)n(CC(=O)N2CCCC2)c(-c2ccc(F)cc2)n1`, for which the cytotoxicity at 10 µM stood at 8.66%.

With `CNC(=O)c1cc(-c2ccccc2)nc2ncnn12`, the cytotoxicity at 10 µM is -4.66%.

In the case of `Cc1cc(Nc2nc(C)cc(C)n2)cc(C2CCCN2)n1` (stereo not drawn), the cytotoxicity at 10 µM turned out to be 0.407%.

Consider `COc1cccc([C@@H]2N[C@H](c3nccs3)Cc3ccsc32)c1OC`, for which the cytotoxicity at 10 µM is 5.24%.

With `Cc1cc(C)n(CC(C)CNC(=O)N(C)Cc2ccco2)n1` (stereo not drawn), the cytotoxicity at 10 µM was found to be 4.47%.

As for `O=C(CCOc1ccc(Cl)cc1)NCCCn1cccn1`, the cytotoxicity at 10 µM is -12.1%.

For the compound `O=C(CCn1ccnc1)N1CCCC(n2cncn2)C1` (stereo not drawn), the cytotoxicity at 10 µM amounted to 0.0383%.

Turning to `CCOCc1cccc(NCc2c[nH]nc2-c2cccnc2)c1`, the cytotoxicity at 10 µM was -3.9%.

`CN(C)c1ncccc1CNc1snc(Cl)c1C#N`: the cytotoxicity at 10 µM was -5.1%.

Consider `COc1cccc(Cc2nnc(SCCS(C)(=O)=O)o2)c1`, for which the cytotoxicity at 10 µM was determined as 2.72%.

As for `CC1COCCN1c1ncnc2sccc12` (stereo not drawn), the cytotoxicity at 10 µM was 14.1%.

As for `c1cnnc(N2CCCC2CNCc2nnc(C3CC3)o2)c1` (stereo not drawn), the cytotoxicity at 10 µM came to 1.41%.

Take `Cc1n[nH]c(C2CN(C(=O)c3cc(C4CC4)on3)CCO2)n1` (stereo not drawn): the cytotoxicity at 10 µM is -9.63%.

Consider `Cc1nnc(C(NS(=O)(=O)c2cc(C#N)ccc2C)C(C)C)[nH]1` (stereo not drawn), for which the cytotoxicity at 10 µM amounted to 4.98%.

Regarding `O=C(C1CCCN(Cc2ccccc2)C1)N1CCc2sccc2C1` (stereo not drawn), the cytotoxicity at 10 µM was 2.41%.

On to `CNC(=O)NC(=O)CN1CCCN(CC(F)(F)F)CC1`, for which the cytotoxicity at 10 µM is -2.37%.

Turning to `CSc1ccsc1C(=O)NS(=O)(=O)c1cnn(C)c1`, the cytotoxicity at 10 µM was -5.35%.

In the case of `CCc1nc(CN2CCCC2C(=O)NC)cs1` (stereo not drawn), the cytotoxicity at 10 µM is -3.09%.

In the case of `NC(=O)CNC(=O)c1ccc(CNCc2ccc(Cl)cc2Cl)cc1`, the cytotoxicity at 10 µM is -41.5%.

As for `CCC(CC(=O)Nc1ccc2c(c1)CC(=O)N2)c1ccccc1` (stereo not drawn), the cytotoxicity at 10 µM was -1.06%.

On to `FC(F)(F)c1n[nH]c2c1CN(Cc1cn3ccccc3n1)CC2`, for which the cytotoxicity at 10 µM turned out to be 7.76%.

On to `N#Cc1ccc(N2CCCN(CC(=O)N3CCNC(=O)C3)CC2)cc1`, for which the cytotoxicity at 10 µM came out at 5.27%.

In the case of `CNC(=O)Cc1noc(Cc2cccc(Br)c2)n1`, the cytotoxicity at 10 µM was 1.06%.

Regarding `COCC(=O)N1CCC2(CC1)c1ccccc1[C@@H](N1CCSCC1)[C@@H]2O`, the cytotoxicity at 10 µM turned out to be 4.58%.

Take `CN(Cc1cc(C2CC2)on1)C(=O)C(c1cccnc1)N1CCCC1` (stereo not drawn): the cytotoxicity at 10 µM is -41.6%.

As to `Cc1ccc(N2CCC(c3[nH]ncc3Cc3ccccc3)CC2)nn1`, the cytotoxicity at 10 µM was -6.86%.

`CN1CCc2[nH]nc(C(=O)N3CCC4(CN(C)C(=O)O4)C3)c2C1` (stereo not drawn): the cytotoxicity at 10 µM is -46.4%.

With `O=C(CN1CC(c2ccccc2)CC1=O)N1CCC(c2ncc[nH]2)CC1` (stereo not drawn), the cytotoxicity at 10 µM is -0.234%.

Consider `FC(F)(F)c1ccc(-n2ccnc2-c2cc3n(n2)CCNC3)cn1`, for which the cytotoxicity at 10 µM is -4.65%.

Turning to `CCCc1cncnc1N1CCC(NCc2ccncc2)CC1`, the cytotoxicity at 10 µM was 6.31%.

On to `COCC(C)Nc1ccc(-c2nc(Cc3ccc(F)cc3)no2)cn1` (stereo not drawn), for which the cytotoxicity at 10 µM amounted to 7.22%.

For the compound `CSCC(=O)N1CCCN(c2ccncc2C)CC1`, the cytotoxicity at 10 µM is -6.09%.

For `Cn1ncnc1-c1ccnc(N2CCC(C(O)c3cccs3)CC2)n1` (stereo not drawn), the cytotoxicity at 10 µM was -39.2%.

As for `CCc1cnc(N)nc1N1CCN(C(C)=O)CC1`, the cytotoxicity at 10 µM was -51.7%.

Take `Cc1ccc(-c2ccnc(NC(C)c3ncc[nH]3)n2)c(C)n1` (stereo not drawn): the cytotoxicity at 10 µM amounted to 3.29%.

Consider `CS(=O)(=O)N1CCC(NCC2(N3CCOCC3)CCCCC2)CC1`, for which the cytotoxicity at 10 µM was -3.27%.

In the case of `CNC1CCN(C2CCN(c3ccc(-c4ccco4)cc3)CC2)CC1`, the cytotoxicity at 10 µM was -22.4%.

With `Cc1oc(-c2ccc(F)cc2F)nc1CN1C[C@@H](C)O[C@@H](C)C1`, the cytotoxicity at 10 µM was -39.9%.

Regarding `Cc1cnccc1CN(C)C1CCN(c2ncnc3[nH]cnc23)CC1`, the cytotoxicity at 10 µM was -42.9%.

For `Cn1cc(CN(Cc2cccc(-n3cccn3)c2)C2CC2)cn1`, the cytotoxicity at 10 µM was -15.4%.

Consider `Cc1nn(CCNC(C)Cn2cncn2)c(C)c1Cl` (stereo not drawn), for which the cytotoxicity at 10 µM was determined as 13.4%.

As for `CC[C@H]1CN(C(=O)c2cnc(CN3CCCC3)s2)CC[C@@]1(C)O`, the cytotoxicity at 10 µM is -16%.

`CCN1CCN(c2ncc(-c3cc(C)no3)c(-c3ccoc3C)n2)CC1`: the cytotoxicity at 10 µM worked out at 1.16%.

As to `CCOc1ccc(Cl)c(C(=O)NC)n1`, the cytotoxicity at 10 µM was -4.63%.

In the case of `CC(NS(C)(=O)=O)C(=O)N1CCCN(Cc2cscn2)CC1` (stereo not drawn), the cytotoxicity at 10 µM is -5.95%.

Take `CCOc1ccc(CC(CNC(=O)c2ccoc2C)C(N)=O)cc1` (stereo not drawn): the cytotoxicity at 10 µM was 7.87%.

With `Cc1nn(C)c(C)c1C1CCCN1C(=O)CCCn1cccn1` (stereo not drawn), the cytotoxicity at 10 µM was -0.685%.

Consider `CNS(=O)(=O)c1ccc(C(=O)N2CCCC2c2cnn(C)c2)o1` (stereo not drawn), for which the cytotoxicity at 10 µM is -8.28%.

Take `CCc1ccc(O)c(C(=O)NC2CCN(Cc3ccncc3)CC2)c1`: the cytotoxicity at 10 µM worked out at 5.52%.

`COCCCNC(=O)NCc1ccc(C)cc1`: the cytotoxicity at 10 µM is 3.37%.

With `CCOc1cccc(CNC(=O)NCC(O)c2cccc(F)c2)c1` (stereo not drawn), the cytotoxicity at 10 µM is -2.92%.

Regarding `Cc1ccc(F)cc1S(=O)(=O)NCc1cccnc1N(C)C`, the cytotoxicity at 10 µM turned out to be 0.716%.

Regarding `CCOc1ccc(CC(=O)N2CCN(c3nccn3CC)CC2)cc1`, the cytotoxicity at 10 µM came to 11.1%.

As to `Cc1ccc(CN[C@@H]2COC[C@H]2c2ccc(F)cc2)cc1C`, the cytotoxicity at 10 µM came to 9.07%.

On to `CC(C)CN1CCN(S(=O)(=O)c2cn(C)cn2)Cc2cccnc21`, for which the cytotoxicity at 10 µM is -144%.

As to `CC(=O)N1CCO[C@@H]2CN(C(=O)c3ccc4ncccc4c3)CC[C@@H]2C1`, the cytotoxicity at 10 µM was 8.22%.

For `CNC(=O)c1cc2c(nc1NCC(C)C)CCN(C)CC2`, the cytotoxicity at 10 µM is -153%.

As to `CCCN1CCCn2c(nc(CNC(=O)N3CCCC3)cc2=O)C1`, the cytotoxicity at 10 µM came to 12.1%.

On to `Cc1nc(COC[C@@H]2CCC[C@@]23CNCCO3)cs1`, for which the cytotoxicity at 10 µM was determined as 3.29%.

For the compound `CCOc1ccc2ccccc2c1CNCC1CCNCC1`, the cytotoxicity at 10 µM was -9.67%.

`O=C1NC2(CCN(Cc3nccs3)CC2)CC1c1ccncc1` (stereo not drawn): the cytotoxicity at 10 µM is -1.31%.

Consider `COc1ccc(Cl)cc1S(=O)(=O)N1C[C@H]2CC[C@@H](C1)N(C)C2=O`, for which the cytotoxicity at 10 µM came to 3.98%.
